One experiment has as its system Rattus norvegicus. As to the kind of experiment: Hypotensive activity in iv dosed Charles River CD rat assessed as decrease in mean blood pressure administered as single bolus dose relative to PGE1. It is filed as functional. On the set-up: Activity: scale not given: the % may be the effect or the level left. A digest of the protocol:
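Male rats, 200–300 g, anesthetized with urethane 1.5 g/kg ip. They received heparin 5 mg/kg iv, then atropine 5 mg/kg and pentolinium 10 mg/kg sc. Body temperature held at […] ± 0.5 °C. Carotid pressure recorded; femoral iv bolus doses of test and PGE1 given in a Latin square. Maximal fall in mean pressure read, with 4–8 replicates per dose, and potency from a four-point parallel line assay (Finney).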

For experiment [1], the system named is Canis familiaris. As to the kind of experiment: Gastric antisecretory activity in Mongrel dog with heidenhain pouches assessed as inhibition of histamine-induced total acid output at 1 to 100 ug/kg, iv administered as single bolus dose at 1 hr post histamine challenge relative to PGE1. It is filed as functional, Canis lupus familiaris. A digest of the protocol: (§1)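 Dogs fasted 18 h, placed in Pavlov stands and infused iv with 0.15 M NaCl. Pouch secretion was collected every 15 min. After basal secretion, histamine was infused at 1.0 mg/h (about 60 μg/kg/h, about 75% of maximal). At the steady-state plateau (about 1 h), a single iv bolus was given, logarithmically spaced, usually 1.0-100 μg/kg. Total acidity was titrated with 0.1 N NaOH to pH 7.0. ED50 is 50% inhibition of total acid output.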

The nature of experiment [2]: Muscle stimulating activity in Mongolian gerbil colon treated every 4 mins relative to PGE1. In kind it is functional, Meriones unguiculatus. A digest of the protocol: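 Colon from adult male gerbils killed by cervical dislocation, bath oxygenated; isotonic longitudinal contractions recorded. Two doses each of test compound and PGE1 given at 4-min intervals in Latin square order, with a rinse after each. Four contractions per dose; relative potency computed by the Finney method. Compounds were dissolved in isoosmotic sodium phosphate buffer, pH 7.4.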

In experiment [3] the test system is Canis familiaris. As to the kind of experiment: Gastric antisecretory activity in iv dosed Mongrel dog with heidenhain pouches assessed as inhibition of histamine-induced total acid output administered as single bolus dose at 1 hr post histamine challenge. To be noted: Canis lupus familiaris. It is filed as functional. The procedure, abridged:
as §1

Experiment [4] has as its system Canis familiaris. As to the kind of experiment: Gastric antisecretory activity in Mongrel dog with heidenhain pouches assessed as inhibition of histamine-induced total acid output at 30 ug/kg, iv administered as single bolus dose at 1 hr post histamine challenge. To be noted: Canis lupus familiaris. It is filed as functional, organism-based. A digest of the protocol:
as §1

Experiment [5] concerns Canis familiaris. As to the kind of experiment: Gastric antisecretory activity in Mongrel dog with heidenhain pouches assessed as inhibition of histamine-induced total acid output at 100 ug/kg, iv administered as single bolus dose at 1 hr post histamine challenge. In kind it is functional, organism-based. Conditions: Canis lupus familiaris. A digest of the protocol:
as §1

Activity calls are given as the source filed them. The calls are words filed in the database; no cut-off is given here.

As a reminder, the ED50 is the midpoint of the dose-response relation.

With `CCCCCC[C@H](O)/C=C/C1[C@H](O)CC(=O)[C@@H]1CCCCCCC(=O)O` (mixture of isomers), the “fold change (FC)” value in the experiment with Rattus norvegicus was determined as 0.68; in the experiment on Canis familiaris [1] it was 1.13; in experiment [2] it was 0.54. In addition, in the experiment on Canis familiaris [3], the ED50 worked out at 5.8 µg/kg.
With `CCCCCCC[C@H](O)/C=C/C1[C@H](O)CC(=O)[C@@H]1CCCCCCC(=O)O` (mixture of isomers), the Activity in the experiment with Rattus norvegicus came out at 84%. In addition, the “fold change (FC)” value stood at 0.84 in the experiment on Rattus norvegicus, 0.25 in the experiment on Canis familiaris [1] and 0.064 in experiment [2]. Moreover, the ED50 with Canis familiaris [3] came out at 30 µg/kg.
Take `CCCCCCCC[C@H](O)/C=C/C1[C@H](O)CC(=O)[C@@H]1CCCCCCC(=O)O` (mixture of isomers): the figures for the “fold change (FC)” value (in the experiment with Rattus norvegicus; in experiment [2]) were 0.42 and 0.005, respectively. Besides, the inhibition entry in the experiment with Canis familiaris [4] was “inactive”.
For `CCCCCCCCC[C@H](O)/C=C/C1[C@H](O)CC(=O)[C@@H]1CCCCCCC(=O)O` (mixture of isomers), the “fold change (FC)” value is <0.12 with Rattus norvegicus and 0.006 in experiment [2]. For the same compound, the inhibition entry with Canis familiaris [5] was “Active”.
`CCCCC[C@H](O)/C=C/[C@H]1[C@H](O)CC(=O)[C@@H]1CCCCCCC(=O)O` [ALPROSTADIL]: the ED50 in the experiment on Canis familiaris [3] amounted to 7.59 µg/kg.

The record behind these values is ChEMBL document CHEMBL3272076, “Synthesis and biological evaluation of omega-homologues of prostaglandin E1” (1976).
